Experimental data of several laboratories.
Protocols differ between the studies behind these lines.
Cell line: HepG2
Effect on: cell growth or viability

| SMILES | technique | time | IC50 |
| --- | --- | --- | --- |
| COc1cc([C@@H]2c3cc4c(cc3[C@@H](O[C@@H]3O[C@@H]5CO[C@@H](C)O[C@H]5[C@H](O)[C@H]3O)[C@H]3COC(=O)[C@H]23)OCO4)cc(OC)c1O | MTT | 75 h | 45.9 µM |
| O=C1CS/C(=N\c2cc(C(F)(F)F)ccc2-c2nnc(N3C(=O)CS/C3=N\c3ccc(F)c(O)c3)s2)N1c1ccc(F)c(O)c1 | MTT |  | 22.5 µM |
| CC(=O)c1nc2ccccc2n1Cc1cn([C@@H]2OC[C@@H](O)[C@H](O)[C@H]2O)nn1 | LDH | 48 h | 1.55 µM |
| O=C1CS/C(=N\c2cc(C(F)(F)F)ccc2-c2nnc(N3C(=O)CS/C3=N\c3ccc(F)cc3)s2)N1c1ccc(F)cc1 | MTT |  | 24.1 µM |
| COc1ccc(N(Cc2csc(-c3ccc(Br)cc3)n2)C(=O)CCCCCC(=O)NO)cc1 | MTT | 72 h | 0.57 µM |
| C/C(=C\C(=O)N[C@H](C(=O)N1CCC[C@H]1C(=O)N(c1ccccc1)c1ccc(I)cc1)C(C)(C)C)c1ccc(OP(=O)(O)O)cc1 | CCK-8 |  | 6.09 µM |
| S=C(N/N=C/c1cccc2cc3ccccc3nc12)Nc1ccccc1 | MTT | 48 h | > 50 µM |
| CCOc1ccc(Nc2c3c(nc4ccccc24)CCC3)cc1 | resazurin | 72 h | 11.3 µM |
| CC(C)c1nc(N(C)S(C)(=O)=O)nc(-c2ccc(F)cc2)c1/C=C/[C@@H](O)C[C@@H](O)CC(=O)O | MTT | 24 h | 59.1 µg/mL |
| O=C(/C=C/c1ccc(F)cc1)c1nc2ccccc2n1Cc1cn([C@@H]2OC[C@@H](O)[C@H](O)[C@H]2O)nn1 | LDH | 48 h | 1.63 µM |
| NC(=O)c1cnc(NCCc2ccc(O)c(Cl)c2)nc1NCc1ccccc1 | CCK-8 | 48 h | 1.37 µM |
| CSc1ccccc1-c1cc(C(N)=O)c2[nH]c3c(c2c1)CC(N)CC3 (centres unmarked) |  |  | 2.46 µM |
| Cc1noc(-c2nn(Cc3ccc(Cl)cc3Cl)c3ccccc23)n1 |  | 48 h | 51.4 µM |
| O=C1CS/C(=N\c2cc(C(F)(F)F)ccc2-c2nnc(N3C(=O)CS/C3=N\c3cccc(Cl)c3)s2)N1c1cccc(Cl)c1 | MTT |  | 58.1 µM |
| CC/C(=C(\c1ccccc1)c1ccc(OCCN(C)C)cc1)c1ccccc1 |  |  | 17.4 µM |
| O=C1CSC(=Nc2cc([N+](=O)[O-])ccc2[N+](=O)[O-])N1c1nnc(-c2ccc(C(F)(F)F)cc2N=C2SCC(=O)N2c2cc([N+](=O)[O-])ccc2[N+](=O)[O-])s1 | MTT |  | 80.2 µM |
| COc1cccc(NC(=S)N/N=C/c2cccc3cc4ccccc4nc23)c1 | MTT | 48 h | > 50 µM |
| c1ccc(-c2noc(-c3nn(Cc4ccncc4)c4ccccc34)n2)cc1 |  | 48 h | 32.9 µM |
| c1ccc(Oc2ccc(Nc3c4c(nc5ccccc35)CCC4)cc2)cc1 | resazurin | 72 h | 9.45 µM |
| COc1ccc(N(Cc2csc(-c3ccc(C)cc3)n2)C(=O)CCCCCC(=O)NO)cc1 | MTT | 72 h | 0.19 µM |
| CSc1ccccc1-c1ccc(C(N)=O)c2[nH]c3c(c12)CC(N)CC3 (centres unmarked) |  |  | 0.15 µM |

| SMILES | technique | time | IC50 |
| --- | --- | --- | --- |
| CNC(=S)N/N=C/c1cccc2cc3ccccc3nc12 | MTT | 48 h | 42 µM |
| Nc1ncnc2c1ncn2CCN1C(=O)C(=O)c2cc(Cl)ccc21 | SRB |  | 5.62 µM |
| COc1ccc2c(-c3nc(-c4ccccc4)no3)nn(Cc3ccncc3)c2c1 |  | 48 h | 68.1 µM |
| COc1cc([C@@H]2c3cc4c(cc3[C@@H](O[C@@H]3O[C@@H]5CO[C@@H](C)O[C@H]5[C@H](O)[C@H]3O)[C@H]3COC(=O)[C@H]23)OCO4)cc(OC)c1O | MTT |  | 44.5 µM |
| CC(=O)OC[C@H]1O[C@@H](n2cc(Cn3c(C(C)=O)nc4ccccc43)nn2)[C@H](OC(C)=O)[C@@H](OC(C)=O)[C@H]1OC(C)=O | LDH | 48 h | 3.27 µM |
| Fc1ccc2c(-c3nnc(Cc4ccccc4)s3)nn(Cc3ccc(Cl)cc3Cl)c2c1 |  | 48 h | 230 µM |
| CC(C)CNC(=S)N/N=C/c1cccc2cc3ccccc3nc12 | MTT | 48 h | > 50 µM |
| COc1cccc2c1C(=O)c1c(O)c3c(c(O)c1C2=O)C[C@@](O)(C(=O)CO)C[C@@H]3O[C@H]1C[C@H](N)[C@H](O)[C@H](C)O1 |  | 96 h | 0.109 µM |
| COc1ccc2c(-c3ncc(-c4ccccc4)o3)nn(Cc3ccccc3)c2c1 |  | 48 h | 89.7 µM |
| C#CCn1c(C2CC(c3ccc(F)cc3)=NN2C(C)=O)nc2ccccc21 (centres unmarked) | LDH | 48 h | 3.25 µM |
| COc1cccc2c1C(=O)c1c(O)c3c(c(O)c1C2=O)C[C@@](O)(C(=O)CO)C[C@@H]3O[C@H]1C[C@H](N)[C@H](O)[C@H](C)O1 | MTT |  | 31.2 µM |
| C#CCNC(=O)c1c(-c2ccc(OC)cc2)oc2ccc(O)c(CN3CCCCC3)c12 | resazurin | 18 h | 53.2 µM |
| FC(F)(F)c1ccc(-c2nnc(-c3nn(Cc4ccc(Cl)cc4Cl)c4ccccc34)o2)cc1 |  | 48 h | 304 µM |
| N=C(CC(O)c1cc2c(F)cc(F)cc2c2cc(C(F)(F)F)ccc12)Nc1ccc(F)c(F)c1 (centres unmarked) | neutral red | 24 h | 7.8 µM |
| c1ccc(Cc2nnc(-c3nn(Cc4ccccc4)c4ccccc34)o2)cc1 |  | 48 h | 68.6 µM |
| C#CCOc1ccc2oc(-c3ccc(OC)cc3)c(C(=O)OCC)c2c1CN1CCCCC1 | resazurin |  | 34.5 µM |
| COc1ccc(N=C2SCC(=O)N2c2nnc(-c3ccc(C(F)(F)F)cc3N=C3SCC(=O)N3c3ccc(OC)cc3)s2)cc1 | MTT |  | 70.1 µM |
| COc1cccc2c1C(=O)c1c(O)c3c(c(O)c1C2=O)C[C@@](O)(C(=O)CO)C[C@@H]3O[C@H]1C[C@H](N)[C@H](O)[C@H](C)O1 | LDH | 48 h | 3.81 µM |
| O=C1CS/C(=N\c2cc(C(F)(F)F)ccc2-c2nnc(N3C(=O)CS/C3=N\c3cc(O)cc(Br)c3)s2)N1c1cc(O)cc(Br)c1 | MTT |  | 70.4 µM |
| Fc1ccc2c(-c3nnc(Cc4ccccc4)[nH]3)nn(Cc3ccc(Cl)cc3Cl)c2c1 |  | 48 h | 21.2 µM |
